Data set [1] has as its system Trypanosoma cruzi. Description: Antitrypanosomal activity against Trypanosoma cruzi IRHOD/VO/2008/SN3 epimastigotes incubated for 72 hrs. Particulars: IRHOD/VO/2008/SN3, 72 h.
Data set [2] has as its system Trypanosoma cruzi. Put plainly: Antitrypanosomal activity against Trypanosoma cruzi IRHOD/VO/2008/SN3 metacyclic forms infected in african green monkey Vero cells assessed as inhibition of intracellular amastigotes replication at IC25 level 0.5 to 10 days. The data set is classed as functional. The procedure, abridged:
(§1)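 Vero cells in RPMI infected with metacyclic forms at 10:1. Compounds added at IC25 immediately after infection for 12 h at 37 °C, 5% CO2, then washed off. Cultures grown 10 days with fresh medium every 48 h. Giemsa slides scored for % infected cells and amastigotes per cell (>100 cells); trypomastigotes in medium counted. Mean of four.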

Data set [3] relates to Trypanosoma cruzi. Description: Antitrypanosomal activity against Trypanosoma cruzi IRHOD/VO/2008/SN3 […] amastigotes infected in african green monkey Vero cells incubated for 72 hrs. The data set is classed as functional, organism-based. Particulars: IRHOD/VO/2008/SN3, Vero.
Data set [4] can be described thus: Inhibition of Trypanosoma cruzi IRHOD/VO/2008/SN3 epimastigotes Iron superoxide dismutase by spectrophotometry. The procedure, abridged:
(§2)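 Enzyme from sonicated parasites in STE buffer, pH 7.8, or human erythrocyte CuZn-SOD. Activity measured as NBT reduction by superoxide (Beyer–Fridovich): methionine, NBT, Triton X-100 and riboflavin, with A560 read before and after 10 min of light. Compounds tested at 1–100 μM. Mean of five; IC50 by linear regression from Kc.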

The test system of data set [5] is Trypanosoma cruzi. Description: Induction of ultrastructural modifications in Trypanosoma cruzi Maracay at IC25 level incubated for 96 hrs by transmission electron microscopy. The data set is classed as functional, organism-based. The procedure, abridged: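 Maracay epimastigotes at 5 × 10^5 cells/mL exposed at IC25 for 96 h. Pellets washed in PBS, fixed in 2% paraformaldehyde/glutaraldehyde in 0.05 M cacodylate (pH 7.4) for 4 h at 4 °C, then examined by TEM.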

Data set [6] relates to Trypanosoma cruzi. Description: Antitrypanosomal activity against Trypanosoma cruzi IRHOD/VO/2008/SN3 isolated from mouse blood trypomastigotes incubated for 24 hrs. The data set is classed as functional, organism-based. Particulars: IRHOD/VO/2008/SN3, Blood. The procedure, abridged: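 Blood from BALB/c mice 7 days post-infection, drawn by cardiac puncture into 3.8% citrate (7:3). Compounds in PBS at 10, 25 and 50 μM final, mixed with infected blood (~1 × 10^6 parasites/mL). Shaken 10 min at room temperature, held 24 h at 4 °C. Parasites counted at 1:100 dilution against a PBS control.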

In data set [7] the test system is Trypanosoma cruzi. Description: Effect on glucose metabolism in Trypanosoma cruzi IRHOD/VO/2008/SN3 epimastigotes assessed as excreted L-lactate level at IC25 level incubated for 96 hrs at 28 degC by [1H]NMR spectroscopy.
Data set [8] has as its system Trypanosoma cruzi. Put plainly: Antitrypanosomal activity against Trypanosoma cruzi IRHOD/VO/2008/SN3 metacyclic forms infected in african green monkey Vero cells assessed as inhibition of infection rate at IC25 level 0.5 to 10 days. The data set is classed as functional. The procedure, abridged:
as §1

The test system of data set [9] is Trypanosoma cruzi. Put plainly: Effect on glucose metabolism in Trypanosoma cruzi IRHOD/VO/2008/SN3 epimastigotes assessed as excreted ethanol level at IC25 level incubated for 96 hrs at 28 degC by [1H]NMR spectroscopy.
Data set [10] concerns Trypanosoma cruzi. Description: Effect on glucose metabolism in Trypanosoma cruzi IRHOD/VO/2008/SN3 epimastigotes assessed as excreted acetate level at IC25 level incubated for 96 hrs at 28 degC by [1H]NMR spectroscopy.
A short description of data set [11]: Selectivity index, ratio of IC50 for SOD1 in human erythrocytes to IC50 for Trypanosoma cruzi IRHOD/VO/2008/SN3 epimastigotes Iron superoxide dismutase. The data set is classed as cell-based.
Data set [12] relates to Trypanosoma cruzi. Put plainly: Effect on glucose metabolism in Trypanosoma cruzi IRHOD/VO/2008/SN3 epimastigotes assessed as excreted succinate level at IC25 level incubated for 96 hrs at 28 degC by [1H]NMR spectroscopy.
Data set [13] concerns Trypanosoma cruzi. Description: Antitrypanosomal activity against Trypanosoma cruzi IRHOD/VO/2008/SN3 intracellular amastigotes infected in african green monkey Vero cells incubated for 72 hrs. The data set is classed as functional, organism-based. The conditions noted are these: IRHOD/VO/2008/SN3, Vero. In short, it runs like this:
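Vero cells (1 × 10^4/well) grown 2 days on coverslips, then infected with metacyclic forms at 10:1 for 24 h at 37 °C. Extracellular parasites washed off. Compounds at 1–100 μM for 72 h in RPMI with 10% FBS. Amastigotes counted on methanol-fixed, Giemsa-stained slides against untreated cultures. Mean of four determinations; IC50.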

Data set [14] relates to Trypanosoma cruzi. Description: Antitrypanosomal activity against Trypanosoma cruzi IRHOD/VO/2008/SN3 metacyclic forms infected in african green monkey Vero cells assessed as inhibition of trypomastigotes level at IC25 level 0.5 to 10 days. The data set is classed as functional. In short, it runs like this: as §1
Data set [15] relates to Trypanosoma cruzi. Description: Effect on glucose metabolism in Trypanosoma cruzi IRHOD/VO/2008/SN3 epimastigotes assessed as excreted L-alanine level at IC25 level incubated for 96 hrs at 28 degC by [1H]NMR spectroscopy.
Data set [16] deals with Trypanosoma cruzi. Description: Antitrypanosomal activity against Trypanosoma cruzi IRHOD/VO/2008/SN3 metacyclic forms infected in BALB/c mouse model of chronic Chagas disease subjected to 3 cycles of immunosuppression with 50 mg/kg cyclophosphamide monohydrate for 3 consecutive weeks assessed as parasitemia reactivation level at 5 mg/kg/day, ip administered for 5 consecutive days starting on day 7 post infection until day 12 post infection and measured on day 150 post infection. The data set is classed as functional. In short, it runs like this:
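Female BALB/c mice (6–8 wk, 25–30 g), six per group, were infected ip with 5 × 10^5 metacyclic trypomastigotes from infected mouse blood and dosed ip daily on days 7–12 pi. From day 120 pi a subgroup got three 4-day cycles of cyclophosphamide 50 mg/kg, 3 days apart. Parasites were counted by Neubauer chamber the day after cycle three in 5 μL mandibular-vein blood (1:100 PBS). Reactivation was scored against the matching non-immunosuppressed group; three experiments.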

The test system of data set [17] is Trypanosoma cruzi. Put plainly: Antitrypanosomal activity against Trypanosoma cruzi IRHOD/VO/2008/SN3 metacyclic forms infected in BALB/c mouse model of acute Chagas disease assessed as reduction parasitemia at 5 mg/kg/day, ip administered for 5 consecutive days starting on day 7 post infection until day 12 post infection and measured on day 25 post infection. The data set is classed as functional, organism-based. The procedure, abridged:
(§3)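 Groups of six female BALB/c mice (6–8 weeks, 25–30 g) inoculated ip with 5 × 10^5 metacyclic trypomastigotes. Dosed ip at 5 or 15 mg/kg/day on days 7–12 pi; untreated infected controls. Mandibular-vein blood (5 μL in 495 μL PBS) counted every 3 days for 40 days in a Neubauer chamber, as parasites/mL.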

Data set [18] can be described thus: Toxicity in Trypanosoma cruzi IRHOD/VO/2008/SN3 metacyclic forms infected BALB/c mouse model of acute Chagas disease assessed as mortality incidence at 5 mg/kg/day, ip administered for 5 consecutive days starting on day 7 post infection until day 12 post infection and measured 40 days post infection. Also noted: route intraperitoneal. The conditions noted are these: BALB/c, in vivo, read-out: Activity. The data set is classed as organism-based. In short, it runs like this:
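Female BALB/c mice (6–8 wk, 25–30 g), six per group, were infected ip with 5 × 10^5 metacyclic trypomastigotes from infected mouse blood. Once infection was confirmed, compound was given ip daily on days 7–12 pi. An infected untreated group served as control. Deaths were recorded during treatment, and parasitemia was counted in mandibular-vein blood every 3 days up to day 40 pi.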

The test system of data set [19] is Trypanosoma cruzi. Description: Antitrypanosomal activity against Trypanosoma cruzi IRHOD/VO/2008/SN3 metacyclic forms infected in BALB/c mouse model of acute Chagas disease assessed as reduction parasitemia at 5 mg/kg/day, ip administered for 5 consecutive days starting on day 7 post infection until day 12 post infection and measured on day 15 to 20 post infection. The data set is classed as functional. Details: scale not given: the % may be the effect or the level left. Particulars: route intraperitoneal. The procedure, abridged: as §3

Data set [20] deals with Trypanosoma cruzi. Description: Antitrypanosomal activity against Trypanosoma cruzi IRHOD/VO/2008/SN3 metacyclic forms infected in BALB/c mouse model of acute Chagas disease assessed as reduction parasitemia at 5 mg/kg/day, ip administered for 5 consecutive days starting on day 7 post infection until day 12 post infection and measured on day 40 post infection. The data set is classed as functional. Details: scale not given: the % may be the effect or the level left. Particulars: route intraperitoneal. In short, it runs like this:
as §3

The nature of data set [21]: Selectivity index, ratio of IC50 for african green monkey Vero cells to IC50 for Trypanosoma cruzi IRHOD/VO/2008/SN3 axenic amastigotes. The data set is classed as toxicity, cell-based. The conditions noted are these: Vero cells versus Trypanosoma cruzi axenic amastigotes, read-out: Ratio IC50.
Data set [22] is described as follows: Selectivity index, ratio of IC50 for african green monkey Vero cells to IC50 for Trypanosoma cruzi IRHOD/VO/2008/SN3 intracellular amastigotes. Particulars: read-out: Ratio IC50. The data set is classed as toxicity, cell-based.
Data set [23] can be described thus: Toxicity against african green monkey Vero cells. The data set is classed as cell-based, Chlorocebus sabaeus.
The target of data set [24] is Superoxide dismutase [Cu-Zn] (Homo sapiens, UniProt P00441). Put plainly: Inhibition of SOD1 in human erythrocytes by spectrophotometry. The data set is classed as cell-based. The procedure, abridged: as §2
The nature of data set [25]: Selectivity index, ratio of IC50 for african green monkey Vero cells to IC50 for Trypanosoma cruzi IRHOD/VO/2008/SN3 blood trypomastigotes. The conditions noted are these: Vero cells versus Trypanosoma cruzi blood trypomastigotes, read-out: Ratio IC50. The data set is classed as toxicity, cell-based.
Data set [26] is described as follows: Selectivity index, ratio of IC50 for african green monkey Vero cells to IC50 for Trypanosoma cruzi IRHOD/VO/2008/SN3 epimastigotes. The data set is classed as toxicity, cell-based. The conditions noted are these: Vero cells versus Trypanosoma cruzi epimastigotes, read-out: Ratio IC50.

Activity calls are given as the source filed them. The calls are words filed in the database; no cut-off is given here.

Chain of Superoxide dismutase [Cu-Zn] (P00441 whole entry): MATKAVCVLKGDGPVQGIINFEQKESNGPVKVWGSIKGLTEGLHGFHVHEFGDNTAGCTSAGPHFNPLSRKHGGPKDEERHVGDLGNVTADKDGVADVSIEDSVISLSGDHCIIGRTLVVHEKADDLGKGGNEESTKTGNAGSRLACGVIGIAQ

Regarding `c1ccc2c(NCCc3c[nH]cn3)nnc(NCCc3c[nH]cn3)c2c1`, the IC50 is 13 µM in the data set on Trypanosoma cruzi [1]; 15.2 µM in the data set with Trypanosoma cruzi [3]; 48 µM in data set [4]; 22.5 µM in the data set with Trypanosoma cruzi [6]; 18.1 µM in the data set on Trypanosoma cruzi [13]. Besides, the “inhibition (INH)” value stood at 48.7% with Trypanosoma cruzi [2], 65.1% with Trypanosoma cruzi [8] and 63.8% in the data set with Trypanosoma cruzi [14]. For the same compound, the outcome with Trypanosoma cruzi [5] was Active. For the same compound, the Activity in the data set with Trypanosoma cruzi [7] is -15%; in the data set with Trypanosoma cruzi [10], -10%. The outcome with Trypanosoma cruzi [9], in the data set on Trypanosoma cruzi [12] and with Trypanosoma cruzi [15] was inactive. The Ratio IC50 in data set [11] was 2.6.
As to `O=C(Cn1ccnc1[N+](=O)[O-])NCc1ccccc1` [BENZNIDAZOLE], the Activity is 36% in the data set on Trypanosoma cruzi [16], 15.3% in the data set on Trypanosoma cruzi [19] and 16.7% in the data set with Trypanosoma cruzi [20]. The IC50 in the data set on Trypanosoma cruzi [1] was 15.9 µM; in the data set with Trypanosoma cruzi [3] it was 18.9 µM; in the data set on Trypanosoma cruzi [6] it was 16.4 µM. Also, the “inhibition (INH)” value was determined as 12.5% with Trypanosoma cruzi [2], 39.4% in the data set on Trypanosoma cruzi [8] and 41.6% in the data set with Trypanosoma cruzi [14]. Further, the outcome in the data set with Trypanosoma cruzi [17] was Active. For the same compound, the mortality at 960 h in [18] worked out at 20%.
Take `c1ccc2c(NCCCn3ccnc3)nnc(NCCCn3ccnc3)c2c1`: the IC50 with Trypanosoma cruzi [1] is 17.4 µM; in the data set with Trypanosoma cruzi [3], 12.4 µM; in [4], 41.7 µM; with Trypanosoma cruzi [6], 16.9 µM; in data set [23] it was 302 µM; in the data set with Trypanosoma cruzi [13] it was 16.6 µM. Further, the IC50 in data set [24] came out at 66 µM. The “inhibition (INH)” value in the data set on Trypanosoma cruzi [2] was found to be 41.1%; in the data set on Trypanosoma cruzi [8], 51.5%; with Trypanosoma cruzi [14] it was 57.8%. The outcome in the data set with Trypanosoma cruzi [5] was Active. Further, the values for the Activity in the data set on Trypanosoma cruzi [7] and in the data set with Trypanosoma cruzi [10] were -24% and -21%, respectively. Further, the selectivity ratio in data set [21] was determined as 24.2; in [22] it was 18.2; in data set [25], 17.8; in [26], 17.3. Further, the result in the data set with Trypanosoma cruzi [9], in the data set with Trypanosoma cruzi [12] and in the data set with Trypanosoma cruzi [15] was inactive. The Ratio IC50 in data set [11] worked out at 1.6.
Regarding `c1ccc2c(NCCc3cnc[nH]3)nnc(NCCc3cnc[nH]3)c2c1`, the selectivity ratio in [21] stood at 21.3; in data set [22] it was 17.9; in [25] it was 14.4; in [26], 24.9. The results for the IC50 in data set [23] and in data set [24] were 324 µM and 125 µM, respectively.

The values above are taken from ChEMBL document CHEMBL2176896, “Phthalazine derivatives containing imidazole rings behave as Fe-SOD inhibitors and show remarkable anti-T. cruzi activity in immunodeficient-mouse mode of infection” (J Med Chem, 2012).
